Assay results reported in ChEMBL document CHEMBL4251624, “Synthesis of podophyllotoxin linked β-carboline congeners as potential anticancer agents and DNA topoisomerase II inhibitors” (Eur J Med Chem, 2018).
Calls of active or inactive are those of the source. The rule behind the calls is not given here.

Legend:
HeLa = assay: Cytotoxicity against human HeLa cells after 48 hrs by MTT assay; assay type: functional, cell-based
Summary of the method: (§1)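 MTT assay. Cells seeded at 1×10^4 per well in DMEM or MEM with 10% FBS and grown 24 h at 37 °C under CO2. Compounds added for 48 h, then MTT (5 mg/mL stock) for 4 h. Formazan dissolved in DMSO and read at 570 nm. IC50 is the average of three independent experiments.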

HT-29 = assay: Cytotoxicity against human HT-29 cells after 48 hrs by MTT assay; assay type: functional, cell-based; conditions: HT-29, 48 h; summary of the method: as §1
DU-145 [1] = assay: Cytotoxicity against human DU145 cells after 48 hrs by MTT assay; assay type: functional, cell-based; conditions: DU-145, 48 h; summary of the method: as §1
MDA-MB-231 = assay: Cytotoxicity against human MDA-MB-231 cells after 48 hrs by MTT assay; assay type: functional, cell-based; conditions: MDA-MB-231, 48 h; summary of the method: as §1
HEK293 = assay: Cytotoxicity against HEK293 cells after 48 hrs by MTT assay; assay type: cell-based; conditions: Homo sapiens, HEK293, 48 h; summary of the method: as §1
A549 = assay: Cytotoxicity against human A549 cells after 48 hrs by MTT assay; assay type: functional, cell-based; conditions: A549, 48 h; summary of the method: as §1
Calf thymus DNA [2] = assay: Binding affinity to calf thymus DNA assessed as hypochromic effect at 10 uM by fluorescence spectroscopic method; assay type: nucleic-acid assay; conditions: Bos taurus
Summary of the method: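 Fluorescence titration at 25 °C in an acid-washed 1 cm quartz cuvette. Compound held constant at 10 μM and titrated with CT-DNA in equal steps (multiples of 0.5 μM), with a spectrum after each addition. Excitation 230 nm, emission recorded up to 600 nm.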

Calf thymus DNA [3] = assay: Binding affinity to calf thymus DNA by UV-Visible spectroscopic method; assay type: nucleic-acid assay; conditions: Bos taurus
Summary of the method: (§2)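 UV-visible absorption titration at 25 °C in […] cuvettes. Compound held at 25.0 μM (1 ml, 1 cm path), titrated with 5 μl additions of 25.0 μM CT-DNA in 100 mM Tris-HCl pH 7.0 until absorbance saturated. Spectra recorded 200–400 nm, using freshly prepared stocks.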

DU-145 [4] = assay: Cell cycle arrest in human DU145 cells assessed as accumulation at S-phase at 1 uM after 48 hrs by propidium iodide staining based flow cytometry (reference value: 24.99%); assay type: functional
DU-145 [5] = assay: Cell cycle arrest in human DU145 cells assessed as accumulation at sub-G1 phase at 1 uM after 48 hrs by propidium iodide staining based flow cytometry (reference value: 1.49%); assay type: functional
DU-145 [6] = assay: Induction of DNA damage in human DU145 cells at 10 uM after 24 hrs using propidium iodide stain by electrophoresis based fluorescence microscopic method; assay type: functional, cell-based
Summary of the method: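 DU-145 cells treated at 10 μM for 24 h; about 25,000 cells embedded in agarose on slides. Electrophoresis 20 min at 40 V in 0.5% TBE pH 8. Propidium iodide stain 30 min; fluorescence imaging at 20x.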

DU-145 [7] = assay: Cell cycle arrest in human DU145 cells assessed as accumulation at G0/G1 phase at 1 uM after 48 hrs by propidium iodide staining based flow cytometry (reference value: 51.28%); assay type: functional
Calf thymus DNA [8] = assay: Binding affinity to calf thymus DNA assessed as hyperchromic effect […] by UV-Visible spectroscopic method; assay type: nucleic-acid assay; conditions: Bos taurus; summary of the method: as §2
Homo sapiens = species on record: Homo sapiens; assay: Inhibition of topoisomerase-2 (unknown origin) assessed as reduction in ATP-dependent decatenation of kinetoplast DNA at 10 uM after 30 mins by ethidium bromide staining based UV trans-illumination assay
Summary of the method: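 kDNA decatenation, 20 μl reactions: 120 mM KCl, 50 mM Tris-HCl pH 8, 10 mM MgCl2, 0.5 mM DTT, 0.5 mM ATP, BSA, 200–300 ng kDNA, topo II 5 units. Incubated 37 °C for 30 min, stopped with SDS/proteinase K for 10 min at 37 °C. Products run on 1% agarose at 100 V and visualized by ethidium bromide under UV.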

Calf thymus DNA [9] = assay: Binding affinity to calf thymus DNA assessed as hypochromicity of positive CD band at 10 to 20 uM by CD spectroscopic method relative to control; assay type: nucleic-acid assay; conditions: Bos taurus
Summary of the method: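 CD spectra of 10 μM CT-DNA in 100 mM Tris-HCl pH 7.0, alone and with 10.0 or 20 μM compound (1:1 and 1:2 DNA:complex). Recorded 200–350 nm in a 1 mm path cuvette and averaged over 3 scans.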

DU-145 [10] = assay: Cell cycle arrest in human DU145 cells assessed as accumulation at G2/Mphase at 1 uM after 48 hrs by propidium iodide staining based flow cytometry (reference value: 21.71%); assay type: functional

Structure (SMILES) | IC50 (HeLa) [µM] | IC50 (HT-29) [µM] | IC50 (DU-145 [1]) [µM] | IC50 (MDA-MB-231) [µM] | IC50 (HEK293) [µM] | IC50 (A549) [µM] | Activity (Calf thymus DNA [2]) | Kb (Calf thymus DNA [3]) [×10⁴ /M] | Activity (DU-145 [4]) [%] | Activity (DU-145 [5]) [%] | Activity (DU-145 [6]) | Activity (DU-145 [7]) [%] | Activity (Calf thymus DNA [8]) | inhibition (Homo sapiens) | Activity (Calf thymus DNA [9]) | Activity (DU-145 [10]) [%]
COc1cc([C@@H]2c3cc4c(cc3[C@@H](NC(=O)c3cc5c([nH]c6ccccc65)c(-c5cccc(Oc6ccccc6)c5)n3)[C@H]3COC(=O)[C@H]23)OCO4)cc(OC)c1OC | 11.2 | 10.3 | 3.17 | 7.52 | 102 | 5.19 |  |  |  |  |  |  |  |  |  | 
COc1cc([C@@H]2c3cc4c(cc3[C@@H](NC(=O)c3cc5c([nH]c6ccccc65)c(-c5ccc6c(c5)OCO6)n3)[C@H]3COC(=O)[C@H]23)OCO4)cc(OC)c1OC | 15.3 | 30.6 | 14.5 | 34.3 | 70.6 | 21.8 |  |  |  |  |  |  |  |  |  | 
COc1cc([C@@H]2c3cc4c(cc3[C@H](O)[C@H]3COC(=O)[C@H]23)OCO4)cc(OC)c1OC [PODOFILOX] | 3.04 | 2.99 | 3.11 | 9.76 |  |  |  |  |  |  |  |  |  |  |  | 
COc1ccccc1-c1nc(C(=O)N[C@@H]2c3cc4c(cc3[C@@H](c3cc(OC)c(OC)c(OC)c3)[C@H]3C(=O)OC[C@@H]32)OCO4)cc2c1[nH]c1ccccc12 | 4.12 | 4.3 | 1.41 | 2.69 | 107 | 1.94 |  |  |  |  |  |  |  |  |  | 
COc1cc([C@@H]2c3cc4c(cc3[C@@H](NC(=O)c3cc5c([nH]c6ccccc65)c(-c5cccc(Cl)c5)n3)[C@H]3COC(=O)[C@H]23)OCO4)cc(OC)c1OC | 6.09 | 5.26 | 2.41 | 3.29 | 131 | 3.16 |  |  |  |  |  |  |  |  |  | 
COc1cc(-c2nc(C(=O)N[C@@H]3c4cc5c(cc4[C@@H](c4cc(OC)c(OC)c(OC)c4)[C@H]4C(=O)OC[C@@H]43)OCO5)cc3c2[nH]c2ccccc23)cc(OC)c1OC | 72.9 | 86.5 | 40.3 | 58.8 | 168 | 104 |  |  |  |  |  |  |  |  |  | 
COc1cc([C@@H]2c3cc4c(cc3[C@@H](NC(=O)c3cc5c([nH]c6ccccc65)c(-c5ccc(F)cc5)n3)[C@H]3COC(=O)[C@H]23)OCO4)cc(OC)c1OC | 15.5 | 11.5 | 5.07 | 10.7 | 109 | 10.2 |  |  |  |  |  |  |  |  |  | 
COc1cc([C@@H]2c3cc4c(cc3[C@@H](NC(=O)c3cc5c([nH]c6ccccc65)c(-c5ccc(Cl)cc5)n3)[C@H]3COC(=O)[C@H]23)OCO4)cc(OC)c1OC | 6.61 | 5.77 | 2.65 | 3.87 | 58.9 | 3.98 |  |  |  |  |  |  |  |  |  | 
COc1cc([C@@H]2c3cc4c(cc3[C@@H](NC(=O)c3cc5c([nH]c6ccccc65)c(-c5cccnc5)n3)[C@H]3COC(=O)[C@H]23)OCO4)cc(OC)c1OC | 4.72 | 6.36 | 1.98 | 3.05 | 84.3 | 2.55 |  |  |  |  |  |  |  |  |  | 
COc1cccc2c1C(=O)c1c(O)c3c(c(O)c1C2=O)C[C@@](O)(C(=O)CO)C[C@@H]3O[C@H]1C[C@H](N)[C@H](O)[C@H](C)O1 [DOXORUBICIN] |  | 1.41 | 1.86 | 1.32 |  | 1.68 |  |  |  |  |  |  |  |  |  | 
COc1cc([C@@H]2c3cc4c(cc3[C@@H](NC(=O)c3cc5c([nH]c6ccccc65)c(-c5ccc(C)cc5)n3)[C@H]3COC(=O)[C@H]23)OCO4)cc(OC)c1OC | 9.77 | 20 | 8.74 | 16.4 | 59.4 | 16.8 |  |  |  |  |  |  |  |  |  | 
COc1cc([C@@H]2c3cc4c(cc3[C@@H](NC(=O)c3cc5c([nH]c6ccccc65)c(-c5ccc(C(F)(F)F)cc5)n3)[C@H]3COC(=O)[C@H]23)OCO4)cc(OC)c1OC | 32.1 | 46.5 | 24.8 | 75.9 | 63 | 34.1 |  |  |  |  |  |  |  |  |  | 
COc1ccc(-c2nc(C(=O)N[C@@H]3c4cc5c(cc4[C@@H](c4cc(OC)c(OC)c(OC)c4)[C@H]4C(=O)OC[C@@H]43)OCO5)cc3c2[nH]c2ccccc23)cc1OC | 13.4 | 14.3 | 9.16 | 15.5 | 89.8 | 12.7 |  |  |  |  |  |  |  |  |  | 
COc1ccc(-c2nc(C(=O)N[C@@H]3c4cc5c(cc4[C@@H](c4cc(OC)c(OC)c(OC)c4)[C@H]4C(=O)OC[C@@H]43)OCO5)cc3c2[nH]c2ccccc23)cc1 | 21.9 | 35.6 | 16.8 | 34 | 65 | 29.4 |  |  |  |  |  |  |  |  |  | 
COc1cc([C@@H]2c3cc4c(cc3[C@@H](NC(=O)c3cc5c([nH]c6ccccc65)c(-c5ccc(F)c(F)c5)n3)[C@H]3COC(=O)[C@H]23)OCO4)cc(OC)c1OC | 3.72 | 3.53 | 1.14 | 2.9 | 106 | 2.24 | Active | 1 | 39.65 | 10.9 | Active | 18.41 | Active | Active | Active | 28.08
COc1cc([C@@H]2c3cc4c(cc3[C@@H](NC(=O)c3cc5c([nH]c6ccccc65)c(-c5cccc(F)c5)n3)[C@H]3COC(=O)[C@H]23)OCO4)cc(OC)c1OC | 26.5 | 55.7 | 48.4 | 80.4 | 104 | 36.4 |  |  |  |  |  |  |  |  |  | 
COc1cc([C@@H]2c3cc4c(cc3[C@@H](NC(=O)c3cc5c([nH]c6ccccc65)c(-c5ccccc5)n3)[C@H]3COC(=O)[C@H]23)OCO4)cc(OC)c1OC | 5.26 | 6.87 | 1.68 | 2.6 | 75 | 2 |  |  |  |  |  |  |  |  |  | 
COc1cc([C@@H]2c3cc4c(cc3[C@@H](NC(=O)c3cc5c([nH]c6ccccc65)c(-c5cccc6ccccc56)n3)[C@H]3COC(=O)[C@H]23)OCO4)cc(OC)c1OC | 33 | 23 | 22 | 27.9 | 77.3 | 56.9 |  |  |  |  |  |  |  |  |  | 
COc1ccc(OC)c(-c2nc(C(=O)N[C@@H]3c4cc5c(cc4[C@@H](c4cc(OC)c(OC)c(OC)c4)[C@H]4C(=O)OC[C@@H]43)OCO5)cc3c2[nH]c2ccccc23)c1 | 2.92 | 2.68 | 1.07 | 2.64 | 103 | 1.87 | Active | 1 | 41.44 | 10.79 | Active | 18.69 | Active | Active | Active | 29.16
